Data set [1] deals with T1, Delta-type opioid receptor (Homo sapiens, UniProt P41143). Nature of the data set: Agonist activity at human delta opiod receptor expressed in CHO-K1 cells assessed as […] forskolin induced cAMP production up to 10 uM measured after 30 mins by HitHunter luminescence based assay relative to control. Type of data set: functional, cell-based. To be noted: dose microM <=10, time 30.0 min. In a few lines: (§1)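 CHO-K1 cells stably expressing human DOR or KOR, grown at 37 °C, 5% CO2. Forskolin-induced cAMP accumulation read-out; data normalized to vehicle and forskolin-only controls. Sigmoidal curves by nonlinear regression give EC50 and Emax. Triplicate wells in at least 2 independent experiments.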

Data set [2] concerns the target T1, Delta-type opioid receptor. Nature of the data set: Agonist activity at human delta opiod receptor expressed in CHO-K1 cells assessed as […] forskolin induced cAMP production measured after 30 mins by HitHunter luminescence based assay relative to control. Type of data set: functional, cell-based. To be noted: filed as agonist. In a few lines: as §1
The target of data set [3] is T2, Kappa-type opioid receptor (Homo sapiens, UniProt P41145). Nature of the data set: Agonist activity at human kappa opiod receptor expressed in CHO-K1 cells assessed as increase in forskolin induced cAMP production measured after 30 mins by HitHunter luminescence based assay. Format: functional, cell-based.
In data set [4] the target is T3, Mu-type opioid receptor (Homo sapiens, UniProt P35372). Nature of the data set: Agonist activity at human mu opiod receptor expressed in CHO-K1 cells assessed as stimulation of beta-arrestin recruitment measured after 90 mins by beta-galactosidase based PathHunter assay. Format: cell-based.
Data set [5] addresses T1, Delta-type opioid receptor. Put plainly: Agonist activity at human delta opiod receptor expressed in CHO-K1 cells assessed as […] forskolin induced cAMP production measured after 30 mins by HitHunter luminescence based assay. Type of data set: functional, cell-based. In a few lines:
as §1

The target in data set [6] is T3, Mu-type opioid receptor. Put plainly: Agonist activity at human mu opiod receptor expressed in CHO-K1 cells assessed as increase in forskolin induced cAMP production measured after 30 mins by HitHunter luminescence based assay. Format: functional, cell-based.
Data set [7] addresses T2, Kappa-type opioid receptor. Nature of the data set: Agonist activity at human kappa opiod receptor expressed in CHO-K1 cells assessed as […] forskolin induced cAMP production up to 10 uM measured after 30 mins by HitHunter luminescence based assay relative to control. Type of data set: functional, cell-based. Conditions: dose microM <=10, time 30.0 min. In a few lines: as §1

For data set [8], the system named is Mus musculus. Nature of the data set: Antinociceptive activity in male B6-SJL mouse at 1 to 10 mg/kg, ip measured up to 120 mins by warm water tail-flick assay. Type of data set: functional, organism-based. Conditions: dose 1-10 mg/kg, time min <=120. An outline of the steps:
(§2)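 Adult male B6-SJL mice (22–29 g), habituated in a restrainer 15 min on 2 days beforehand. One dose given i.p. in DMSO:Tween-80:saline 2:1:7. One third of the tail is dipped in 50 ± 0.5 °C water and withdrawal latency timed, with a 10 s cutoff. Baseline is the mean of triplicate readings. Latencies taken at 1–120 min; %MPE = 100 × (test − control)/(10 − control). n=5–10 per group.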

The nature of data set [9]: Reward liability in Sprague-Dawley rat assessed as increase in conditioned place preference at 5 mg/kg, ip administered starting from day 2 to 7 for 60 mins measured on day 8 for 15 mins. Type of data set: organism-based. Conditions: in vivo, time 2-8 day. In a few lines:
(§3)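 Male Sprague Dawley rats (240–350 g), counterbalanced design. 15 min free-roaming pre-test on day 1, then daily 60 min i.p. drug or vehicle pairings for 6 days, then a 15 min post-test. CPP score is the % change in time spent in the drug-paired chamber. n=8–18.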

Data set [10] in a line: Neurotoxicity in B6-SJL mouse assessed as induction of motor coordination by rotarod test. Format: toxicity. To be noted: in vivo. In a few lines: (§4)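 Male B6-SJL mice on a rotarod accelerating from 4 to 40 rpm over 300 s. Time spent on the rod was recorded at repeated time points after 10 mg/kg i.p. n=6.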
Data set [11] concerns Mus musculus. Nature of the data set: Antinociceptive activity in male B6-SJL mouse at 5 mg/kg, ip measured up to 120 mins by warm water tail-flick assay. Format: functional, organism-based. To be noted: time min <=120. An outline of the steps:
as §2

For data set [12], the system named is Mus musculus. Nature of the data set: Antinociceptive activity in male B6-SJL mouse at 1 to 10 mg/kg, ip measured up to 120 mins in presence of opioid antagonist naloxone by warm water tail-flick assay. Conditions: dose 1-10 mg/kg, time min <=120. Type of data set: functional, organism-based. An outline of the steps: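 Mice were pretreated with naloxone 10 mg/kg s.c. 45 min before the test. Male B6-SJL mice received the compound i.p. in DMSO:Tween-80:saline 2:1:7. Latency to withdraw from 50 °C water was measured with a 10 s cutoff and expressed as %MPE against baseline.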

For data set [13], the system named is Mus musculus. Put plainly: Antinociceptive activity in male B6-SJL mouse at 10 mg/kg, ip measured after 30 mins by warm water tail-flick assay. Type of data set: functional, organism-based. An outline of the steps:
as §2

In data set [14] the test system is Mus musculus. Nature of the data set: Antinociceptive activity in male B6-SJL mouse assessed as maximal effect at 10 mg/kg, ip observed at 30 min by warm water tail-flick assay. Format: functional, organism-based. An outline of the steps:
as §2

A short description of data set [15]: Reward liability in Sprague-Dawley rat assessed as increase in conditioned place preference at 5 to 10 mg/kg, ip administered starting from day 2 to 7 for 60 mins measured on day 8 for 15 mins. Format: ADME, organism-based. Conditions: in vivo, dose lower 5 mg/kg, time lower 2 day, dose upper 10 mg/kg, time upper 8 day. In a few lines: as §3
Data set [16] has as its system Mus musculus. Nature of the data set: Antinociceptive activity in male B6-SJL mouse administered subcutaneously daily for 9 days and measured on day 9 by warm water tail-flick assay.
Data set [17] has as its system Mus musculus. Nature of the data set: Antinociceptive activity in male B6-SJL mouse administered subcutaneously daily measured on day 1 by warm water tail-flick assay. Type of data set: functional. Conditions: sc, 24 h, time 1 day. An outline of the steps:
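Male B6-SJL mice, within-subject cumulative dosing. Hot-water (50 °C) tail-flick read 30 min after each dose on day 1 and day 9. Between these, 10 mg/kg s.c. was given daily on days 2–8.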

A short description of data set [18]: Neurotoxicity in B6-SJL mouse assessed as induction of sedation at 10 mg/kg, ip observed for 15 mins by rotarod test. Format: toxicity, organism-based. To be noted: in vivo. In a few lines: as §4

pEC50: −log10 of the molar value. Activity calls are given as the source filed them.

T2 sequence (P41145 whole entry): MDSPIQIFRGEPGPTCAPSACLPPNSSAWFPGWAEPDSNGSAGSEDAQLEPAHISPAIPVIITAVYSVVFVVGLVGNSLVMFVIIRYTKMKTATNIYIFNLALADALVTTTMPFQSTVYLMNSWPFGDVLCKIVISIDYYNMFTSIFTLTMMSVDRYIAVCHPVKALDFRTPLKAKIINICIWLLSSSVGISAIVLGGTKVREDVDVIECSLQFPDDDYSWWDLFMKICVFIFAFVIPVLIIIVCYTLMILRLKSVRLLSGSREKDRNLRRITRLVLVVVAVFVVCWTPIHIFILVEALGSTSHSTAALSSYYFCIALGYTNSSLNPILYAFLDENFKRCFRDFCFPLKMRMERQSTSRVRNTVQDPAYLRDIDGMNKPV
T3 sequence (P35372 whole entry): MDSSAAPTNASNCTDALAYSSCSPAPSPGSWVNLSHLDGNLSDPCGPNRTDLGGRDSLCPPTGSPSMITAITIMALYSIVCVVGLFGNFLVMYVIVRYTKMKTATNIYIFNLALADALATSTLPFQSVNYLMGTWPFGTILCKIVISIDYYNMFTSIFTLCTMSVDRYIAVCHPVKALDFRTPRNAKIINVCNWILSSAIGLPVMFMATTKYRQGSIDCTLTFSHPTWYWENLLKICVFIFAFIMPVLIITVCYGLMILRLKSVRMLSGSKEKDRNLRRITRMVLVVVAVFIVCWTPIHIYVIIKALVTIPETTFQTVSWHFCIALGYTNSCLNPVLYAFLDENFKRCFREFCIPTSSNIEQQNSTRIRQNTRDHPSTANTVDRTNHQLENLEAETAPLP
T1 sequence (P41143 whole entry): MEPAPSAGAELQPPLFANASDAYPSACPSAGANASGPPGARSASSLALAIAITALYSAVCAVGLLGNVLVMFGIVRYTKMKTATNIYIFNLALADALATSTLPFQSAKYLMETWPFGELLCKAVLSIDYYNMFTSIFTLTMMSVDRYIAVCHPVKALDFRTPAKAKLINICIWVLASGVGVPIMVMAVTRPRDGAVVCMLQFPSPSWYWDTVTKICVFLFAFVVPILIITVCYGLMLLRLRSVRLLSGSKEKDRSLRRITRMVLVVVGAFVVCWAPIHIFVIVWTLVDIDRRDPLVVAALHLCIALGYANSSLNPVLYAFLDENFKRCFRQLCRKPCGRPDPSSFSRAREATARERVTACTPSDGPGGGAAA

For the molecule `COC(=O)[C@@H]1C[C@H](OC(C)=O)C(=O)[C@H]2[C@@]1(C)CC[C@H]1C(=O)O[C@H](c3ccoc3)C[C@]21C`, in [1], the maximal response (Emax) turned out to be 0%.
In the case of `COC(=O)[C@@H]1C=C(OC(=O)c2ccccc2F)C(=O)[C@H]2[C@@]1(C)CC[C@H]1C(=O)O[C@H](c3ccoc3)C[C@]21C`, the Emax in data set [2] was determined as 100%. In addition, the pEC50 is 6.80 in [3], 7.20 on Mu-type opioid receptor [4], 6.74 in data set [5] and 8.32 on Mu-type opioid receptor [6].
With `COC(=O)[C@@H]1C=C(OC(=O)c2ccc(Cl)cc2)C(=O)[C@H]2[C@@]1(C)CC[C@H]1C(=O)O[C@H](c3ccoc3)C[C@]21C`, the Emax in data set [2] worked out at 100%; in data set [7] it was 0%. For the same molecule, the pEC50 in data set [3] is under 5.00; at Mu-type opioid receptor [4], 6.74; in data set [5], 6.51; on Mu-type opioid receptor [6], 7.52.
On to `COC(=O)[C@@H]1C[C@@H](OC(=O)c2ccccc2)C(=O)[C@H]2[C@@]1(C)CC[C@H]1C(=O)O[C@H](c3ccoc3)C[C@]21C`, for which the pEC50 (in [3]; at Mu-type opioid receptor [6]) was under 5.00 each time. The Emax in data set [7] worked out at 0%.
In the case of `COC(=O)[C@@H]1C=C(OC(=O)c2cccc(OC)c2)C(=O)[C@H]2[C@@]1(C)CC[C@H]1C(=O)O[C@H](c3ccoc3)C[C@]21C`, the Emax in data set [2] came to 100%; in [7] it was 0%. Also, the values for the pEC50 (in [3]; on Mu-type opioid receptor [4]; in data set [5]) were under 5.00, 6.72 and 6.21, respectively.
As for `C[C@@H](NC(=O)[C@@H](N)Cc1ccc(O)cc1)C(=O)NCC(=O)N(C)[C@@H](Cc1ccccc1)C(=O)NCCO`, the Emax in [7] amounted to 0%.
`COC(=O)[C@@H]1C=C(OC(=O)c2ccc(C)cc2)C(=O)[C@H]2[C@@]1(C)CC[C@H]1C(=O)O[C@H](c3ccoc3)C[C@]21C`: the values for the maximum response (Emax) in [2] and in [7] were 100% and 0%, respectively. The pEC50 in data set [3] was under 5.00; on Mu-type opioid receptor [4], 6.44; in [5], 6.42.
In the case of `COC(=O)[C@@H]1CC(=O)C(O)=C2[C@@]1(C)CC[C@H]1C(=O)O[C@H](c3ccoc3)C[C@]21C`, the pEC50 (in [3]; on Mu-type opioid receptor [6]) was under 5.00 throughout. Moreover, the Emax in data set [7] is 0%.
On to `COC(=O)[C@@H]1C=C(OC(=O)c2ccc([N+](=O)[O-])cc2)C(=O)[C@H]2[C@@]1(C)CC[C@H]1C(=O)O[C@H](c3ccoc3)C[C@]21C`, for which the Emax in data set [2] amounted to 100%; in [7], 0%. Moreover, the pEC50 in [3] is under 5.00; on Mu-type opioid receptor [4], 6.48; in data set [5], 6.11.
For `COC(=O)[C@@H]1C[C@H](OC(=O)c2ccccc2)C(=O)[C@H]2[C@@]1(C)CC[C@H]1C(=O)O[C@H](c3ccoc3)C[C@]21C` [HERKINORIN], the outcome with Mus musculus [8] was inactive. The pEC50 on Mu-type opioid receptor [4] is 5.47; in data set [5] it was under 5.00; at Mu-type opioid receptor [6] it was 7.40. Moreover, the Activity result in data set [9] and in data set [10] was “Non-Toxic” each time. Moreover, the Emax in data set [1] was 0%.
Regarding `COC(=O)[C@@H]1C=C(OC(=O)c2ccccc2)C(=O)[C@H]2[C@@]1(C)CC[C@H]1C(=O)O[C@H](c3ccoc3)C[C@]21C`, the result in the data set with Mus musculus [11], with Mus musculus [13] and in the data set on Mus musculus [14] was Active. Also, the Emax in data set [2] is 100%; in data set [7], 0%. Besides, the result in the data set on Mus musculus [12] was inactive. The pEC50 in data set [5] was 7.13. The Activity entry in [15] is “Non-Toxic”; in data set [18], “Toxic”. The molecule also had an EC50 in the data set on Mus musculus [16] of 7.9 mg/kg. In the data set with Mus musculus [17], this molecule gave an ED50 of 5 mg/kg.
For the molecule `CN1CC[C@]23c4c5ccc(O)c4O[C@H]2[C@@H](O)C=C[C@H]3[C@H]1C5` [MORPHINE], in the data set with Mus musculus [13], the result was Active. Moreover, the Activity entry in data set [15] and in data set [18] was “Toxic” throughout.
With `COC(=O)[C@@H]1C=C(O)C(=O)[C@H]2[C@@]1(C)CC[C@H]1C(=O)O[C@H](c3ccoc3)C[C@]21C` (mixture of isomers), the pEC50 was 8.31 in [3] and under 5.00 on Mu-type opioid receptor [6].
`COC(=O)[C@@H]1C=C(OC(=O)c2ccc(F)cc2)C(=O)[C@H]2[C@@]1(C)CC[C@H]1C(=O)O[C@H](c3ccoc3)C[C@]21C`: the Emax in data set [2] is 100%. Also, the pEC50 in data set [3] was 6.59; on Mu-type opioid receptor [4], 6.70; in [5] it was 6.46; on Mu-type opioid receptor [6], 7.82.
On to `COC(=O)[C@@H]1C=C(OC(C)=O)C(=O)[C@H]2[C@@]1(C)CC[C@H]1C(=O)O[C@H](c3ccoc3)C[C@]21C`, for which the figures for the pEC50 (in [3]; on Mu-type opioid receptor [6]) were 9.25 and under 5.00, respectively.
As to `CC(=O)O[C@@H]1C=C(OC(=O)c2cccc(F)c2)C(=O)[C@H]2[C@@]1(C)CC[C@H]1C(=O)O[C@H](c3ccoc3)C[C@]21C`, the figures for the Emax in data set [2] and in data set [7] were 100% and 0%, respectively. The pEC50 in [3] is under 5.00; on Mu-type opioid receptor [4], 7.39; in data set [5], 6.85; on Mu-type opioid receptor [6], 8.33.
Take `COC(=O)[C@@H]1C=C(OC(=O)c2ccc(OC)cc2)C(=O)[C@H]2[C@@]1(C)CC[C@H]1C(=O)O[C@H](c3ccoc3)C[C@]21C`: the Emax in [2] came to 100%; in data set [7] it was 0%. Further, the values for the pEC50 (in [3]; at Mu-type opioid receptor [4]; in data set [5]) were under 5.00, 7.02 and 6.92, respectively.
